Measurements from different studies.
Protocols differ between the studies behind these lines. Values after ≈ are worked out from the molar mass of the structure shown.

Cc1cccc(N(O)N=Nc2ccc(S(=O)(=O)Nc3cc(C)on3)cc2)c1 — inhibition (ABTS scavenging; 300 µg/mL): 90.2%
O=C(Nc1cc(F)c(F)c(F)c1)c1ccc(F)c(S(=O)(=O)NCc2cccc(B(O)O)c2)c1 — EC50 (Hepatitis B virus; viral replication, inhibitor, qPCR; HePAD38; 6 days): 920 nM
Cc1ccc(N(O)N=Nc2ccc(S(=O)(=O)Nc3cc(C)on3)cc2)cc1 — inhibition (ABTS scavenging; 20 µg/mL): 17.2%
Cc1ccc(C)n1-c1ccc(-c2nnc(-c3ccc(Br)cc3)[nH]2)cc1 — MIC (Saccharomyces cerevisiae; microbial growth, broth dilution; ATCC9763): 4 µg/mL (≈ 10.2 µM)
O=C(N[C@H](CO)[C@H](O)c1ccc([N+](=O)[O-])cc1)C(Cl)Cl — MIC90 (Aliivibrio fischeri; microbial growth): 3.9 µg/mL (≈ 12.1 µM)
COc1ccnc(COc2ccc(NC(=O)Nc3ccc(F)cc3)cc2)c1OC — IC50 (L02; cell growth or viability, MTT; 72 h): > 100000 nM
CCN(CC)CCNC(=O)c1c(C)[nH]c(/C=C2\C(=O)Nc3ccc(F)cc32)c1C — GI50 (BaF3; cell growth or viability, ATP luminescence; 72 h): 1420 nM
Cl.NCCc1cccc(Oc2ccc(-c3noc(-c4ccc(O)cc4)n3)cc2)c1 — MIC (Clostridioides difficile; microbial growth, broth dilution; 48 h): 4 µg/mL
COc1c(C)cnc(COc2ccc(NC(=O)Nc3cccc(C(F)(F)F)c3)cc2)c1C — IC50 (L02; cell growth or viability, MTT; 72 h): > 100000 nM
Nc1ccc(-c2nc(-c3ccc(Oc4ccccc4)cc3)no2)cc1 — MIC (Clostridioides difficile; microbial growth, broth dilution; 48 h): > 50 µg/mL
O=C1O[C@H]([C@@H](O)CO)C(O)=C1O — inhibition (ABTS scavenging; 60 µg/mL): 49.9%
O=C(O)CCc1cccc(Oc2ccc(-c3noc(-c4ccc(O)cc4)n3)cc2)c1 — MIC (Clostridioides difficile; microbial growth, broth dilution; 48 h): 8 µg/mL (≈ 19.9 µM)
COc1ccc(-c2ccc(-c3ccc(C(=N)N)nc3)s2)cc1Cl — GI50 (SF-268; cell growth or viability, SRB): 1810 nM
